Measurements published in ChEMBL document CHEMBL1132490, “Improving the nicotinic pharmacophore with a series of (Isoxazole)methylene-1-azacyclic compounds: synthesis, structure-activity relationship, and molecular modeling” (J Med Chem, 1999).

Key:
[1] = target: Muscarinic acetylcholine receptor; experiment: In vitro displacement of [3H]oxotremorine-M from muscarinic acetylcholine receptor in rat brain cortex; assay type: tissue-based
[2] = target: Neuronal acetylcholine receptor; experiment: In vitro displacement of [3H]methylcarbamylcholine from nicotinic acetylcholine receptor in rat brain cortex; assay type: tissue-based
Procedure, shortened: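 Male Mol:WIST rat cerebral cortex (fresh or frozen), homogenised in 50 mM Tris-HCl pH 7.4 with 120 mM NaCl, 5 mM KCl, 2 mM CaCl2, 1 mM MgCl2, spun 40000g 10 min; pellet resuspended. Incubated with [3H]MCC (2 nM final) and test salt, 60 min at 0 °C; GF/B filtration (0.5% PEI), scintillation counting. IC50 by nonlinear regression.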

SMILES | IC50 [1] [nM] | IC50 [2] [nM]
Cc1cc(/C=C2/CCN(C)C2)on1 | 4420 | 783
Cc1cc(/C=C2/CN3CCCC2C3)on1 (configuration not stated) | 1570 | 53
Cc1cc(/C=C2\CCN(C)C2)on1 | 15700 | > 1000
Cc1cc(/C=C2\CCCNC2)on1 | 6950 | > 1000
COCc1cc(/C=C2/CN3CCC2CC3)on1 | 4000 | > 1000
Cc1cc(/C=C2\CCCN(C)C2)on1 | 9540 | > 1000
CC(C)c1cc(/C=C2/CN3CCC2CC3)on1 | 2280 | > 1000
CCc1cc(/C=C2\CN3CCC2CC3)on1 | 566 | 100
Cc1cnoc1/C=C1\CN2CCC1C2 (configuration not stated) | 19 | 0.32
CC(C)c1cc(/C=C2\CN3CCC2CC3)on1 | 911 | 107
C/C(=C1/CN2CCC1CC2)c1cc(C)no1 | 2263 | 715
Cc1cc(/C=C2/CCCNC2)on1 | 7220 | 87
Cc1cc(/C=C2/CCNC2)on1 | 3290 | > 1000
Cc1cc(/C=C2/CN3CCC2C3)on1 (configuration not stated) | 1020 | 23
Cc1cc(/C=C2\CN3CCC2C3)on1 (configuration not stated) | 276 | 29
Cc1cc(/C=C2/CN3CCC2CC3)on1 | 1810 | 504
CCCc1cc(/C=C2/CN3CCC2CC3)on1 | 1930 | > 1000
COCc1cc(/C=C2\CN3CCC2CC3)on1 | 1470 | 218
C(=C1/CN2CCC1CC2)/c1ccno1 | 312 | 1.65
Cc1cnoc1/C=C1\CN2CCC1CC2 | 418 | 3.2
Cc1cc(/C(F)=C2\CN3CCC2CC3)on1 | 1450 | 255
CCc1cc(/C=C2/CN3CCC2CC3)on1 | 867 | > 1000
Cc1noc(/C=C2/CN3CCC2CC3)c1C | 373 | > 1000
Cc1cc(C=C2CNC2)on1 | 19300 | > 1000
Cc1cc(/C=C2/CCCN(C)C2)on1 | 5760 | > 1000
CCCc1cc(/C=C2\CN3CCC2CC3)on1 | 852 | 167
Cc1cc(/C=C2\CN3CCC2CC3)on1 | 658 | 3.9
Cc1cc(/C=C2\CN3CCCC2C3)on1 (configuration not stated) | 898 | 130
Clc1ccc(C2CC3CCC2N3)cn1 (racemic) [EPIBATIDINE] | > 1 | 
